Test results as given in ChEMBL document CHEMBL2396594, “Designing allosteric regulators of thrombin. Exosite 2 features multiple subsites that can be targeted by sulfated small molecules for inducing inhibition” (J Med Chem, 2013).
Activity calls are given as the source filed them. The rule behind the calls is not given here.

Columns and labels:
Homo sapiens [1] = organism: Homo sapiens; experiment: Inhibition of human plasma alpha-thrombin assessed as spectrozyme TH hydrolysis at 1 to 900 uM preincubated for 10 mins by spectrophotometric analysis relative to control; assay type: cell-free
Method in brief: (§1)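 Human plasma α-thrombin (5 nM final) with inhibitor (1−900 μM final) in 20 mM Tris-HCl pH 7.4, 100 mM NaCl, 2.5 mM CaCl2, 0.1% PEG8000, PEG20000-coated cuvettes, 10 min. Spectrozyme TH then added (30 μM final). Initial rate from A405 increase. Residual activity fitted by logistic equation with floating Hill slope, Y0, YM to give IC50.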

[2] = (§2) Binding affinity to human plasma alpha-thrombin exosite-2 using spectrozyme TH as substrate after overnight incubation at 25 degC by spectrophotometric analysis in presence of 6.5 uM gamma'-fibrinogen peptide; assay type: cell-free
Homo sapiens [3] = organism: Homo sapiens; experiment: as §2; assay type: cell-free
[4] = (§3) Binding affinity to human plasma alpha-thrombin exosite-2 using spectrozyme TH as substrate after overnight incubation at 25 degC by spectrophotometric analysis in presence of 12.8 uM unfractionated heparin; assay type: cell-free
Homo sapiens [5] = organism: Homo sapiens; experiment: as §3; assay type: cell-free
[6] = Inhibition of recombinant human thrombin R173A mutant expressed in BHK cells using S2238 as substrate after overnight incubation at 25 degC
Method in brief: (§4)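 BHK-expressed, HPC4 immunoaffinity-purified thrombins, activated from prothrombin form. Active-site concentration from amidolysis and antithrombin titration. Enzyme (1.5−7.5 nM final) incubated overnight at 25 °C with inhibitor in Tris pH 7.4 buffer in coated cuvettes. Residual activity from S2238 initial rate at A405, using at least 9−10 points. Logistic fit gives IC50. Ratio is mutant IC50 over wild-type IC50.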

[7] = Inhibition of human plasma alpha-thrombin assessed as spectrozyme TH hydrolysis preincubated for 10 mins by spectrophotometric analysis; assay type: cell-free; method in brief: as §1
[8] = Inhibition of recombinant human thrombin K235A mutant expressed in BHK cells using S2238 as substrate after overnight incubation at 25 degC; method in brief: as §4
Homo sapiens [9] = organism: Homo sapiens; experiment: Uncompetitive inhibition of human plasma alpha-thrombin using spectrozyme TH as substrate assessed as decrease in substrate Km at 3.6 uM after overnight incubation at 25 degC by Michaelis-Menten equation analysis relative to control; assay type: cell-free
Method in brief: (§5)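 5 nM plasma α-thrombin with fixed inhibitor, preincubated overnight at 25 °C or 2 h at 37 °C in 20 mM Tris-HCl pH 7.4, 100 mM NaCl, 2.5 mM CaCl2, 0.1% PEG8000. Initial Spectrozyme TH (2−80 μM) hydrolysis rate read at 405 nm with under 10% substrate consumption. Michaelis−Menten fit gives KM and VMAX; error ±1 SE.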

[10] = biological target: Coagulation factor X (Homo sapiens) (UniProt P00742); experiment: Inhibition of human factor 10a at 365 uM
[11] = (§6) Binding affinity to human plasma alpha-thrombin exosite-2 using spectrozyme TH as substrate after overnight incubation at 25 degC by spectrophotometric analysis in presence of 2 uM gamma'-fibrinogen peptide; assay type: cell-free
Homo sapiens [12] = organism: Homo sapiens; experiment: as §6; assay type: cell-free
Homo sapiens [13] = organism: Homo sapiens; experiment: Uncompetitive inhibition of human plasma alpha-thrombin using spectrozyme TH as substrate assessed as decrease in enzyme Vmax at 3.6 uM after overnight incubation at 25 degC by Michaelis-Menten equation analysis relative to control; assay type: cell-free; method in brief: as §5
[14] = Inhibition of recombinant human thrombin R233A mutant expressed in BHK cells using S2238 as substrate after overnight incubation at 25 degC; method in brief: as §4
[15] = (§7) Binding affinity to human plasma alpha-thrombin exosite-2 using spectrozyme TH as substrate after overnight incubation at 25 degC by spectrophotometric analysis in presence of 20 uM heparin octasaccharide; assay type: cell-free
Homo sapiens [16] = organism: Homo sapiens; experiment: as §7; assay type: cell-free
[17] = Inhibition of recombinant human thrombin K236A mutant expressed in BHK cells using S2238 as substrate after overnight incubation at 25 degC; method in brief: as §4
[18] = (§8) Binding affinity to human plasma alpha-thrombin exosite-1 using spectrozyme TH as substrate after overnight incubation at 25 degC by spectrophotometric analysis in presence of 15 nM hirugen peptide; assay type: cell-free
Homo sapiens [19] = organism: Homo sapiens; experiment: as §8; assay type: cell-free
[20] = Inhibition of recombinant human thrombin R93A mutant expressed in BHK cells using S2238 as substrate after overnight incubation at 25 degC; method in brief: as §4
[21] = Inhibition of recombinant human thrombin K169A mutant expressed in BHK cells using S2238 as substrate after overnight incubation at 25 degC; method in brief: as §4
[22] = (§9) Binding affinity to human plasma alpha-thrombin exosite-2 using spectrozyme TH as substrate after overnight incubation at 25 degC by spectrophotometric analysis in presence of 42.6 uM unfractionated heparin; assay type: cell-free
Homo sapiens [23] = organism: Homo sapiens; experiment: as §9; assay type: cell-free
[24] = (§10) Binding affinity to human plasma alpha-thrombin exosite-2 using spectrozyme TH as substrate after overnight incubation at 25 degC by spectrophotometric analysis in presence of 1 uM heparin octasaccharide; assay type: cell-free
Homo sapiens [25] = organism: Homo sapiens; experiment: as §10; assay type: cell-free
[26] = (§11) Binding affinity to human plasma alpha-thrombin exosite-2 using spectrozyme TH as substrate after overnight incubation at 25 degC by spectrophotometric analysis in presence of 3 uM heparin octasaccharide; assay type: cell-free
Homo sapiens [27] = organism: Homo sapiens; experiment: as §11; assay type: cell-free
Homo sapiens [28] = organism: Homo sapiens; experiment: Uncompetitive inhibition of human plasma alpha-thrombin using spectrozyme TH as substrate assessed as decrease in substrate Km at 9.9 uM after 2 hrs at 37 degC by Michaelis-Menten equation analysis relative to control; assay type: cell-free; method in brief: as §5
[29] = (§12) Binding affinity to human plasma alpha-thrombin exosite-2 using spectrozyme TH as substrate after overnight incubation at 25 degC by spectrophotometric analysis in presence of 0.2 uM gamma'-fibrinogen peptide; assay type: cell-free
Homo sapiens [30] = organism: Homo sapiens; experiment: as §12; assay type: cell-free
Homo sapiens [31] = organism: Homo sapiens; experiment: Selectivity ratio of IC50 for recombinant human thrombin R233A mutant to IC50 for wild type recombinant human thrombin; method in brief: as §4
[32] = (§13) Binding affinity to human plasma alpha-thrombin exosite-2 using spectrozyme TH as substrate after overnight incubation at 25 degC by spectrophotometric analysis in presence of 10 uM heparin octasaccharide; assay type: cell-free
Homo sapiens [33] = organism: Homo sapiens; experiment: as §13; assay type: cell-free
[34] = (§14) Binding affinity to human plasma alpha-thrombin exosite-2 using spectrozyme TH as substrate after overnight incubation at 25 degC by spectrophotometric analysis in presence of 0.65 uM gamma'-fibrinogen peptide; assay type: cell-free
Homo sapiens [35] = organism: Homo sapiens; experiment: as §14; assay type: cell-free
[36] = (§15) Binding affinity to human plasma alpha-thrombin exosite-2 using spectrozyme TH as substrate after overnight incubation at 25 degC by spectrophotometric analysis in presence of 25 uM unfractionated heparin; assay type: cell-free
Homo sapiens [37] = organism: Homo sapiens; experiment: as §15; assay type: cell-free
[38] = Inhibition of recombinant human thrombin R165A mutant expressed in BHK cells using S2238 as substrate after overnight incubation at 25 degC; method in brief: as §4
Prothrombin = Prothrombin (Homo sapiens, UniProt P00734, R97A); experiment: Inhibition of recombinant human thrombin R97A mutant expressed in BHK cells using S2238 as substrate after overnight incubation at 25 degC; method in brief: as §4

Chain of Coagulation factor X (Homo sapiens) (P00742 41-179 limits assumed): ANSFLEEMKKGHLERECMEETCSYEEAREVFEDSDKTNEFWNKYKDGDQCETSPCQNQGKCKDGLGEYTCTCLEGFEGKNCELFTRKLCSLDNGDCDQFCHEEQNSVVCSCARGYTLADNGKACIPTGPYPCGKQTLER
Chain of Coagulation factor X (Homo sapiens) (P00742 235-488 limits assumed): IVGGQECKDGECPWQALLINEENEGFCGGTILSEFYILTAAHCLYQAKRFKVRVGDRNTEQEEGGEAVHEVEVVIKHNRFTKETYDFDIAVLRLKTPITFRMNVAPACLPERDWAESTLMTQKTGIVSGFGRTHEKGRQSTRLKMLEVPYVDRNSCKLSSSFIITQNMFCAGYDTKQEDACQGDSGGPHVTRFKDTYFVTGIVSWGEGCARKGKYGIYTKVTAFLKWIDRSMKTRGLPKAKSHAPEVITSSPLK

Compound: CCOC(=O)c1c(C)oc2cc(OC)c(OCc3oc4cc(OC)c(OCc5oc6cc(OC)c(OS(=O)(=O)[O-])cc6c5C(=O)OCC)cc4c3C(=O)OCC)cc12.[Na+]
- Efficacy (Homo sapiens [1]): 80%
- IC50 [2]: 1.3 µM
- pIC50(app) (Homo sapiens [3]): 5.88
- IC50 [4]: 2.1 µM
- pIC50(app) (Homo sapiens [5]): 5.68
- pIC50 [6]: 6.59
- IC50 ([7]; read-out: IC50): 0.67 µM
- IC50 ([7]; read-out: pIC50 (converted)): 0.676 µM
- IC50 [8]: 0.27 µM
- pIC50 [8]: 6.57
- fold change (FC) (Homo sapiens [9]): 3.1
- inhibition [10]: inactive
- IC50 [11]: 1.2 µM
- pIC50(app) (Homo sapiens [12]): 5.92
- fold change (FC) (Homo sapiens [13]): 4.3
- IC50 [14]: 0.98 µM
- pIC50 [14]: 6.01
- IC50 [15]: 1.8 µM
- pIC50(app) (Homo sapiens [16]): 5.75
- IC50 [17]: 0.4 µM
- pIC50 [17]: 6.4
- IC50 [18]: 0.9 µM
- pIC50(app) (Homo sapiens [19]): 6.04
- IC50 [20]: 0.19 µM
- pIC50 [20]: 6.73
- IC50 [21]: 0.33 µM
- pIC50 [21]: 6.48
- IC50 [22]: 5.6 µM
- pIC50(app) (Homo sapiens [23]): 5.26
- IC50 [24]: 1.3 µM
- pIC50(app) (Homo sapiens [25]): 5.87
- IC50 [26]: 1.4 µM
- pIC50(app) (Homo sapiens [27]): 5.87
- fold change (FC) (Homo sapiens [28]): 4.1
- IC50 [29]: 1.2 µM
- pIC50(app) (Homo sapiens [30]): 5.94
- Ratio IC50 (Homo sapiens [31]): 3.8
- IC50 [32]: 1.6 µM
- pIC50(app) (Homo sapiens [33]): 5.78
- IC50 [34]: 1.1 µM
- pIC50(app) (Homo sapiens [35]): 5.95
- IC50 [36]: 3.8 µM
- pIC50(app) (Homo sapiens [37]): 5.42
- pIC50 [38]: 6.59
- IC50 (Prothrombin; read-out: IC50): 0.37 µM
- IC50 (Prothrombin; read-out: pIC50 (converted)): 0.363 µM
